Compound activity from PubChem.
Shown are actives, neighbours in structure and some others; about 2.8% of the full set was active somewhere.
DENV2 CPE: inhibitors of DENV2 cytopathic effect, primary screen, cell-based, plate reader, single concentration; CPE inhibition, % at 9.99 µM; DENV2-infected cells, cytopathic effect rescue; 350,000 compounds, 1.7% hits; in the data active = CPE inhibition above about 20%, passing the limit was not always enough; inconclusive = no clear call, values can overlap the other calls; tested in BHK-21 cells;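 also: 0% = median of neutral control wells and 100% = median of positive control wells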
E-selectin induc: E-selectin induction in HUVECs, primary screen, imaging, HUVEC, immunofluorescence imaging, single point; P16581; AID 686992, 2013; normalized: neutral wells 0, TNF-alpha wells 100; 260,000 compounds, 0.37% hits; activation, % at 7.58 µM;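 active = mean E-selectin-positive cell signal at least 10% of the positive control, reached in at least 60% of replicates, without over 20% cell loss; inconclusive = no rule given, readout overlaps actives, possibly toxicity-flagged; inactive = the rest, including those meeting only one limit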
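material = human umbilical vein endothelial cells (HUVEC), E-selectin induction | quantity = 3,000 cells/well | medium = EGM-2 growth medium on 0.1% gelatin-coated wells | technique = immunofluorescence imaging | read-out basis = % PE-positive cells | control set = TNF-alpha positive control, DMSO neutral control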
SIRT5 block: SIRT5 desuccinylase inhibitors, primary screen, biochemical, fluorescence imaging, single point, set 5. NAD-dependent protein deacylase sirtuin-5, mitochondrial (Homo sapiens), Q9NXA8. Purified SirT5, succinyl-peptide AMC, trypsin-coupled fluorescence. inhibition, % at 15 µM. 330,000 compounds, 1.1% hits. AID 652115, 2013; in the data active = inhibition above about 15%; inconclusive = no clear call, values can overlap the other calls
Target sequence (Q9NXA8 whole entry, looked up): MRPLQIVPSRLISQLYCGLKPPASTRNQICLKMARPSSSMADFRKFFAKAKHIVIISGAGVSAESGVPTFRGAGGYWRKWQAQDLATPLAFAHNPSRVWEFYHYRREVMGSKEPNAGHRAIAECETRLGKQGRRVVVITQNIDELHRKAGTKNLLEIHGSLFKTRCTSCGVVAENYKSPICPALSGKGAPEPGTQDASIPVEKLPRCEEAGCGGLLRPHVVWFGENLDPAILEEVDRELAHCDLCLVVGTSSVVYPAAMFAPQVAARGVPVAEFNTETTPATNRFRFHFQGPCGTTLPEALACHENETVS
The depositor's hits bear a star; ? = inconclusive; . = not tested or not shown.

SMILES	DENV2 CPE	E-selectin induc	SIRT5 block
O=C(Nc1cccc(Cl)c1)N[C@H]1CC[C@H](CCNC(=O)C2CCCCC2)O[C@H]1CO	-4	0	-2
CC(C)CN(C(=O)COC(=O)c1cc(=O)[nH]c2ccccc12)c1c(N)n(Cc2ccccc2)c(=O)[nH]c1=O	16	0	0
Cc1ccc(S(=O)(=O)NNC(=O)c2ccc(F)cc2)cc1	7	.	1
CCCN(C)C[C@@H]1Oc2cc(-c3ccccc3OC)ccc2S(=O)(=O)N([C@@H](C)CO)C[C@@H]1C	1	-1	-15
COc1ccccc1-c1ccc([C@H]2[C@H]3CN(C(=O)c4ccncc4)CCCCN3[C@H]2CO)cc1	22*	0	0
Cc1cc(-c2onc(C)c2C(=O)N/N=C/c2ccccc2)no1	-5	.	1
CCCNC(=O)N1CC2(CCN(S(=O)(=O)c3ccc(OC)cc3)CC2)c2c(n(C)c3cc(OC)ccc23)[C@@H]1CO	-8	-1	-5
CC(O)[C@H]1CNC(=S)N1CCc1cccc(F)c1 (some centres undefined)	-6	0	-1
CCC(C)(C)NC(=O)Cn1c(=O)oc2cc(S(=O)(=O)N3CC(C)CC(C)C3)ccc21 (centres undefined)	1	0	-2
COCC(=O)Nc1ccc2c(c1)OC[C@H](C)N(C(=O)c1cnccn1)C[C@H](C)[C@@H](OC)CN(C)C2=O	-8	0	.
Brc1ccc(-c2ccccc2)cc1	62*	.	.
O=C(C1CCOCC1)N1CC2(C1)[C@H](c1ccccc1)[C@@H](CO)N2CCC(F)(F)F	2	0	1
C[C@@H]1CN([C@H](C)CO)C(=O)c2cc(NC(=O)NC3CCCCC3)ccc2O[C@@H](C)CCCCO[C@H]1CN(C)C(=O)NC1CCCCC1	12	0	6
CC1CCc2sc(C(=O)NN=C3CCCC3)cc2C1 (centres undefined)	52*	0	-3
NC(=O)c1ccc(-c2ccccc2F)cc1	3	.	-3
COC(=O)c1ccc(NC(=S)NCCCn2ccnc2)cc1	-6	.	20*
COCC(=O)N(C)C[C@@H]1Oc2cc(C#C[C@@H](C)O)ccc2S(=O)(=O)N([C@H](C)CO)C[C@H]1C	6	1	-4
CN(C)C(=O)C[C@@H]1CC[C@H]2[C@@H](COC[C@@H](O)CN2C(=O)c2ccncc2)O1	3	0	.
CCOC(=O)c1sc(N)c(C(N)=O)c1C	7	.	1
CCCNC(=O)[C@H]1[C@H](CO)[C@H]2Cn3c(cccc3=O)[C@@H]1N2CCC(F)(F)F	20*	0	5
Cc1ccc(S(=O)(=O)Nc2ccc3c(c2)C(=O)N([C@@H](C)CO)C[C@H](C)[C@@H](CN(C)S(=O)(=O)c2ccc(F)cc2)OCCCC[C@@H](C)O3)cc1	8	0	15
C[C@H](CO)N1C[C@H](C)[C@@H](CN(C)Cc2ccc(-c3ccccc3)cc2)Oc2ccc(NS(=O)(=O)c3ccc(F)cc3)cc2CC1=O	.	1	.
CCCn1c(NCc2ccc(N(C)C)cc2)nc2ccccc21	24*	3	-1
Cc1ccc(S(=O)(=O)Nc2ccc3c(c2)CC(=O)N([C@H](C)CO)C[C@@H](C)[C@@H](CN(C)S(=O)(=O)c2cn(C)cn2)O3)cc1	10	0	-1
Cc1noc(C)c1S(=O)(=O)N(C)C[C@H]1OCCCC[C@H](C)Oc2ccc(NC(=O)NC3CCCCC3)cc2C(=O)N([C@H](C)CO)C[C@H]1C	.	0	.
SMILES	DENV2 CPE	E-selectin induc	SIRT5 block
C[C@@H]1CCCCO[C@H](CN(C)C(=O)Nc2ccc(C(F)(F)F)cc2)[C@H](C)CN([C@@H](C)CO)C(=O)c2cc(NS(=O)(=O)c3ccccc3)ccc2O1	40*	0	0
O=C(c1ccco1)N1CCN(C2c3ccccc3-c3ccccc32)CC1	54*	0	-1
CCCN1C[C@H](C)[C@H](OC)CN(C)C(=O)c2cc(NC(=O)CC)ccc2OC[C@H]1C	.	0	.
C[C@@H]1CN([C@@H](C)CO)S(=O)(=O)c2ccc(C#Cc3ccncc3)cc2O[C@H]1CN(C)S(=O)(=O)c1ccc(F)cc1	.	.	2
C[C@@H]1CCCCO[C@@H](CN(C)C(=O)C2CCCCC2)[C@@H](C)CN([C@@H](C)CO)C(=O)c2cc(NC(=O)c3ccccc3)ccc2O1	-3	0	3
Cc1ccc(S(=O)(=O)NCC[C@H]2CC[C@H](NC(=O)C3CCOCC3)[C@H](CO)O2)cc1	-3	0	6
COc1ccccc1-c1ccc2c(c1)O[C@@H](CN(C)S(=O)(=O)c1ccccc1)[C@H](C)CN([C@H](C)CO)S2(=O)=O	-5	0	19*
CCC(=O)N1CC2(C1)[C@H](c1ccc(-c3ccc(C#N)cc3)cc1)[C@@H](CO)N2C(C)=O	-4	0	4
Cc1ncc(CN2CCC(CO)(Cc3ccccc3)CC2)s1	4	-1	18*
Cc1cc(=O)oc2c(C)c(OC(C)C(=O)NCCCN3CCCC3=O)ccc12 (centres undefined)	-1	0	26*
Cc1noc(C)c1NC(=O)Nc1ccc2c(c1)CC(=O)N([C@@H](C)CO)C[C@H](C)[C@@H](CN(C)C(=O)Nc1ccccc1)O2	83*	0	1
COc1ccc(S(=O)(=O)N2CC[C@@H]3[C@H]2c2cc(C#Cc4ccccc4OC)ccc2N[C@@H]3CO)cc1	46*	0	13
COc1ccc(-c2ccc([C@@H]3[C@@H](C#N)N(C(=O)C4CC4)[C@H]3CO)cc2)cc1	8	0	5
Cc1ccc(S(=O)(=O)N[C@H](C(=O)N2CCC(C(=O)N[C@@H](CC(=O)O)C(=O)O)CC2)C(C)C)cc1	-2	.	2
Cc1noc(C)c1NC(=O)Nc1ccc2c(c1)C(=O)N([C@@H](C)CO)C[C@@H](C)[C@@H](CN(C)C(=O)Nc1ccc3c(c1)OCO3)OCCCC[C@@H](C)O2	-1	0	8
COCCNC(=O)c1onc(CSc2cccc(OC)c2)c1C(=O)NCCOC	-11	1	22*
N#C[C@@H]1[C@H](c2ccccc2C2=CCCC2)[C@H](CO)N1C(=O)C1CC1	22*	0	3
O=C(CN1CCOCC1)N1CCCCN2[C@H](CO)[C@@H](c3ccc(/C=C/c4ccccc4)cc3)[C@H]2C1	-7	0	0
COc1cccc(C#Cc2ccc([C@@H]3[C@@H](C#N)N(C(=O)C4CC4)[C@H]3CO)cc2)c1	26*	-1	-2
Cc1cccnc1C(NC(=O)C1CCN(Cc2ccc(Cl)cc2)CC1)c1ccccc1 (centres undefined)	6	.	-1
C[C@H](CO)N1C[C@H](C)[C@@H](CN(C)Cc2ccc(Oc3ccccc3)cc2)Oc2c(NC(=O)CCCCCC(=O)Nc3ccccc3N)cccc2C1=O	-4	-3	22*
Cc1cc(C)c(NC(=O)CSc2nc3ncc(Br)cc3[nH]2)c(C)c1	2	0	19*
O=C(c1ccc(F)cc1)N1CC(=O)N2[C@@H](CO)[C@@H](c3ccc(C#CCC4CCCC4)cc3)[C@@H]2C1	2	0	4
COc1ccc2c3c([nH]c2c1)[C@H](CO)N(S(C)(=O)=O)CC31CCN(CC2CC2)CC1	9	0	-1
CO[C@H]1CN(C)C(=O)c2cc(NS(=O)(=O)c3ccccc3Cl)ccc2OC[C@H](C)NC[C@H]1C	10	0	1
